Results collected from several papers.
Lines come from different studies, so protocols differ.
BRD3 BD1: Bromodomain-containing protein 3, BD1 (BRD3, Homo sapiens, UniProt Q15059)
PIK3C2B: Phosphatidylinositol 4-phosphate 3-kinase C2 domain-containing subunit beta (PIK3C2B, Homo sapiens, UniProt O00750)
ATAD2B: ATPase family AAA domain-containing protein 2B (ATAD2B, Homo sapiens, UniProt Q9ULI0)
KDM1A: Lysine-specific histone demethylase 1A (KDM1A, Homo sapiens, UniProt O60341)

Compound	target	test	conditions	measurement	result
C[S+]([O-])c1ccc(-c2nc(-c3ccncc3)c(-c3ccc(F)cc3)[nH]2)cc1 (stereo not shown)	BRD3 BD1	thermal stability, DSF	10 µM	ΔTm	1.43 °C
Cc1cc2c(cc1N1C(=O)c3cccc4c(Cl)ccc(c34)C1=O)n(C)c(=O)n2C	Bromodomain-containing protein 3, BD2 (BRD3, Homo sapiens, UniProt Q15059)	thermal stability, DSF	10 µM	ΔTm	0.1 °C
COc1cc(Cl)c(C(=O)N[C@@H](CN[C@H]2CC[C@@H](N)CC2)Cc2ccc(C#N)cc2)cc1-c1ccc(CN[C@H](C)c2ccc(C)cc2)o1	Testis-specific serine/threonine-protein kinase 4 (TSSK4, Homo sapiens, UniProt Q6SA08)	enzyme activity, inhibitor	1 µM	remaining activity	98%
Nc1ncnc2occ(-c3ccc(NC(=O)Nc4cc(C(F)(F)F)ccc4F)cc3)c12	PIK3C2B	enzyme activity, inhibitor	20 µM	remaining activity	99%
Cc1ccc(C(=O)Nc2ccc(CN3CCN(C)CC3)c(C(F)(F)F)c2)cc1C#Cc1cnc2cccnn12	PIK3C2B	enzyme activity, inhibitor	23.5 nM	remaining activity	90%
Cc1cnc(Nc2ccc(OCCN3CCCC3)cc2)nc1Nc1cccc(S(=O)(=O)NC(C)(C)C)c1	ATAD2B	thermal stability, DSF	10 µM	ΔTm	-0.06 °C
COc1ccc([C@H]2c3[nH]c4ccccc4c3C[C@@H]3C(=O)N(C(C)(C)C)C(=O)N23)cc1OC	cGMP-specific 3',5'-cyclic phosphodiesterase (PDE5A, Homo sapiens, UniProt O76074)	enzyme activity, inhibitor, FP	50 µM	inhibition	52%
O=C(c1ccc(F)cc1)N(Cc1ccccc1)C1CCCCC1	Endothelin-1 receptor (EDNRA, Homo sapiens, UniProt P25101)	cell-free assay	10 µM	inhibition	0%
CN1CCN(C(=O)[C@H](CCCN[C@@H]2C[C@H]2c2ccc(F)cc2)NC(=O)c2ccc(-n3ccnn3)cc2)CC1	KDM1A	enzyme activity, inhibitor	–	KI (inactivation)	1.19 µM
CC(=O)N[C@H](C(=O)N[C@H](C(=O)N[C@@H](Cc1ccccc1)C(=O)N[C@H](C(=O)N[C@@H](CO)C(=O)N[C@@H](Cc1c[nH]c2ccccc12)C(=O)N[C@@H](CCC(=O)O)C(=O)N[C@@H](CCC(=O)O)C(=O)N[C@@H](Cc1ccc(O)cc1)C(=O)N[C@@H](CC(C)C)C(=O)N[C@@H](CC(=O)O)C(=O)N[C@@H](Cc1c[nH]c2ccccc12)C(=O)N[C@H](C(N)=O)C(C)C)[C@@H](C)O)C(C)C)[C@@H](C)O	Proprotein convertase subtilisin/kexin type 9 (PCSK9, Homo sapiens, UniProt Q8NBP7)	binding, SPR	–	koff	0.173 s⁻¹
NS(=O)(=O)c1ccc(Nc2nc(-c3ccc(F)cc3)c3ccccc3n2)cc1	ATAD2B	binding, competition with immobilised ligand	1 µM	remaining binding	76%
Oc1ccc(-c2nc(-c3ccncc3)c(-c3ccc(F)cc3)[nH]2)cc1	BRD3 BD1	thermal stability, DSF	10 µM	ΔTm	0.72 °C
O=C(O)c1ccc(CN2CCC(CN[C@@H]3C[C@H]3c3ccccc3)CC2)cc1	KDM1A	enzyme activity, inhibitor	–	KI (inactivation)	2.14 µM
